Screening results deposited in PubChem BioAssay by Broad Institute.
T cruzi growth-1: T. cruzi proliferation inhibition; T. cruzi beta-gal in NIH3T3, GalScreen luminescence, 90 h; inhibition, % at 8.34 µM; hit rate 5.9% among 77,000;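 active = mean inhibition above about 93%, with at least 55% of replicates each passing it, limit read from the data, passing the limit was not always enough; inconclusive = only one of those two conditions holds; inactive = neither condition holds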
KDM4C inh: inhibitors of human demethylase GASC-1 KDM4C | GST-KDM4C 2-372, H3K9me3 peptide, LANCE TR-FRET | Q9H3R0 | AID 720574 | hit rate 0.15% among 96,000 | inhibition, % at 12.5 µM;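 active = mean replicate inhibition above about 25%, with at least 55% of replicates also reaching it, limit read from the data, passing the limit was not always enough; inconclusive = only one of those two conditions met; inactive = neither condition met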
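material = GST-tagged GASC-1 (JMJD2C) catalytic fragment, aa 2-372 | amount = enzyme final amount 10 nM | medium = HEPES buffer, pH 7.5, plus ascorbate | also added = H3K9me3 peptide substrate, Fe(II), 2-oxoglutarate | dosing = single dose | times = 30 min demethylation and 1 h detection at room temperature | detection = LANCE TR-FRET | read-out basis = Fall in 671/618 emission ratio as inhibition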
IDH1 R132H inh: inhibitors of human IDH1 R132H; O75874; IDH1 R132H reductase, diaphorase/resazurin fluorescence, 60 min; inhibition, % at 10 µM; hit rate 0.18% among 70,000; AID 624101; in the data active = inhibition above about 34%; inconclusive = no clear call, values can overlap the other calls; inactive = below about 11%;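 note: 0% = DMSO and 100% = no enzyme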
Target sequence (O75874 whole entry R132H): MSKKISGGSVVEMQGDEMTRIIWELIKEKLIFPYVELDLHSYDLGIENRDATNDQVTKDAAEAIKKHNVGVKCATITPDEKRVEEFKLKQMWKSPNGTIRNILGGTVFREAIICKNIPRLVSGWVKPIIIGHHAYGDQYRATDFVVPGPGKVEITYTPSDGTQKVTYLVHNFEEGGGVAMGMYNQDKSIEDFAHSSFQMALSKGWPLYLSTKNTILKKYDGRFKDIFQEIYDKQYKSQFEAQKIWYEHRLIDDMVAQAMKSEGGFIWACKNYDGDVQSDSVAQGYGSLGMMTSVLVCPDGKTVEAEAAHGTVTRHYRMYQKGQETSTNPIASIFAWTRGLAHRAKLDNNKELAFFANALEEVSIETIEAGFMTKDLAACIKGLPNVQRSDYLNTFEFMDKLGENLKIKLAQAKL
T cruzi growth-2: inhibitors of T. cruzi proliferation. hit rate 72% among 5,600. inhibition, % at 8.35 µM. shares compounds with T cruzi growth-1. AID 651739. T. cruzi beta-gal in NIH3T3, GalScreen luminescence, 90 h;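 active = mean replicate inhibition above about 95% and at least 55% of replicates individually reaching it, limit read from the data; inconclusive = only one of the two criteria is met; inactive = neither criterion is met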
T cruzi growth-3: inhibitors of T. cruzi proliferation; inhibition, % at 2.09 µM; hit rate 21% among 5,600; T. cruzi beta-gal in NIH3T3, GalScreen luminescence, 90 h; shares compounds with T cruzi growth-1;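 active = mean inhibition above about 95%, with at least 55% of replicates also reaching it, limit read from the data; inconclusive = meets just one of the two conditions; inactive = meets neither condition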;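 note: plate controls were neutral control median for no effect and positive control median for full effect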
NIH3T3 tox: cytotoxicity in mouse NIH/3T3 fibroblasts; shares compounds with T cruzi growth-1; NIH/3T3 viability, CellTiter-Glo ATP luminescence, 90 h; cytotoxicity (signal decrease), % at 8.35 µM; hit rate 14% among 5,600; AID 651742;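 active = mean signal decrease across replicates above about 35% based on untreated-well scatter, with enough replicates individually passing, limit read from the data; inconclusive = no rule stated though some were filed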;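 note: 0% = median of neutral control wells and 100% = median of positive control wells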
3T3 cytotox 2: kills mouse NIH/3T3 fibroblasts; hit rate 56% among 5,600; inhibition, % at 24.9 µM; AID 651744; NIH/3T3 viability, CellTiter-Glo ATP luminescence, 90 h; shares compounds with T cruzi growth-1;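 active = mean loss of cell viability signal at or above a set limit, and enough replicates individually reaching it; inconclusive = meets only the mean limit or only the replicate share; inactive = meets neither condition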;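 note: 0% = median of neutral control wells and 100% = median of positive control wells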
* = called active by the depositor. This is one part of a sample in which hits are shown more often than they occur.

Results for C[C@H]1CN([C@@H](C)CO)C(=O)c2cc(C#Cc3ccccc3F)cnc2O[C@H]1CN(C)S(=O)(=O)c1ccccc1 ?
KDM4C inh: -3

Results for N#CCCSc1nnc(-c2ccncc2)n1Cc1ccccc1 ?
IDH1 R132H inh: 2

Results for O=C(NCCCN1CCOCC1)c1ccc2nc(-c3ccccc3)c(-c3ccccc3)nc2c1 ?
IDH1 R132H inh: -1

Results for O=C(CSc1nc2ccccc2[nH]1)Nc1ccc2c(c1)oc1ccccc12 ?
IDH1 R132H inh: 0

How did N#C[C@@H]1[C@H](c2ccc(-c3ccc(F)cc3)cc2)[C@H](CO)N1c1nc(-c2ccccc2)cs1 do in these assays?
T cruzi growth-1: 101*; KDM4C inh: 0; T cruzi growth-2: -11; T cruzi growth-3: 31; NIH3T3 tox: -5; 3T3 cytotox 2: -11

What do the screens show for `O=[N+]([O-])c1cccc(-c2nn(-c3ccccc3)cc2CNCc2ccccc2)c1`?
IDH1 R132H inh: 1

Results for C[C@@H]1CN([C@H](C)CO)S(=O)(=O)c2ccc(/C=C/c3ccccc3)cc2O[C@@H]1CN(C)Cc1cncnc1 ?
T cruzi growth-1: 90; KDM4C inh: -7; IDH1 R132H inh: 0

Results for CC(C)NC(=O)N1[C@@H](C#N)[C@H](c2ccc(C#CC3CC3)cc2)[C@@H]1CO ?
T cruzi growth-1: 104*; KDM4C inh: 7; T cruzi growth-2: 105*; T cruzi growth-3: inconclusive; NIH3T3 tox: 3; 3T3 cytotox 2: 57*

Results for Cc1cc(NS(=O)(=O)c2ccc(NC(=O)c3csc4ccccc34)cc2)no1 ?
IDH1 R132H inh: -1

How did C[C@@H]1CN([C@H](C)CO)S(=O)(=O)c2ccc(C#CCN(C)C)cc2O[C@H]1CN(C)Cc1cccnc1 do in these assays?
T cruzi growth-1: 96*; KDM4C inh: 5; IDH1 R132H inh: 6; T cruzi growth-2: 101*; T cruzi growth-3: 93; NIH3T3 tox: 25; 3T3 cytotox 2: 42*

How did C[C@H]1CN([C@@H](C)CO)C(=O)c2cc(C#Cc3ccccc3F)cnc2O[C@@H]1CN(C)C(=O)Cc1ccncc1 do in these assays?
T cruzi growth-1: 95*; KDM4C inh: 0; IDH1 R132H inh: 15; T cruzi growth-2: inconclusive; T cruzi growth-3: 48; NIH3T3 tox: -3; 3T3 cytotox 2: 12

Results for CC(C)CC#Cc1cnc2c(c1)C(=O)N([C@@H](C)CO)C[C@@H](C)[C@@H](CN(C)C(=O)Nc1cc(F)ccc1F)O2 ?
T cruzi growth-1: inconclusive; KDM4C inh: -1; T cruzi growth-2: 104*; T cruzi growth-3: 42; NIH3T3 tox: 36*; 3T3 cytotox 2: 74*

Results for C=C1C2CC[C@@]3(C)[C@H](c4ccoc4)OC(=O)C[C@]13O[C@H]1CC(=O)C(C)(C)[C@H](C(O)C(=O)OC)[C@@]21C (some centres undefined) ?
IDH1 R132H inh: 0

What do the screens show for `Cc1occc1-c1nnc2sc(-c3ccc(-c4ccccc4[N+](=O)[O-])o3)nn12`?
IDH1 R132H inh: 0

What do the screens show for `COc1ccc(CN2C(=O)C(O)(CC(=O)c3ccc(Cl)s3)c3ccccc32)cc1OC` (centres undefined)?
IDH1 R132H inh: 0

Results for COC1=CC(=O)O/C1=C(/OC)[C@@H]1O[C@H]1c1ccccc1 ?
IDH1 R132H inh: 0

Results for COc1ccc(O)c(C(c2c[nH]c3ccccc23)c2c[nH]c3ccccc23)c1 ?
IDH1 R132H inh: 2

What do the screens show for `Nc1cccc(C2OCCCO2)c1`?
IDH1 R132H inh: 0

How did COCC(=O)N(C)C[C@@H]1Oc2ncc(C#CC3(O)CCCC3)cc2C(=O)N([C@H](C)CO)C[C@@H]1C do in these assays?
T cruzi growth-1: 6; KDM4C inh: 3; IDH1 R132H inh: 0

Results for COc1ccc(S(=O)(=O)N(C)C[C@H]2OCCCC[C@@H](C)Oc3ccc(NC(=O)Nc4ccc(F)cc4)cc3C(=O)N([C@@H](C)CO)C[C@H]2C)cc1 ?
T cruzi growth-1: 104; KDM4C inh: 0

What do the screens show for `CCC(=O)N1C[C@@H](C)[C@@H](OC)CN(C)C(=O)c2cc(NC(=O)c3ccccc3)ccc2OC[C@@H]1C`?
T cruzi growth-1: -17; KDM4C inh: 0; IDH1 R132H inh: 0

Results for COc1cccc(OCC(=O)Nc2cccc(Oc3ccc4c(c3)C(=O)NC4=O)c2)c1 ?
IDH1 R132H inh: 0

How did Cc1cc(Cl)c(S(=O)(=O)Nc2cc(Cl)ccc2Cl)cc1OCC(N)=O do in these assays?
IDH1 R132H inh: 0

How did C/C=C/c1ccc2c(c1)O[C@H](CN(C)Cc1ccncc1)[C@H](C)CN([C@H](C)CO)S2(=O)=O do in these assays?
T cruzi growth-1: 71; KDM4C inh: 3; IDH1 R132H inh: 4

Results for CCCNC(=O)N1[C@@H](C#N)[C@H](c2ccc(C#Cc3cccc(F)c3)cc2)[C@@H]1CO ?
T cruzi growth-1: inconclusive; KDM4C inh: -2; T cruzi growth-2: 99*; T cruzi growth-3: 43; NIH3T3 tox: 21; 3T3 cytotox 2: inconclusive

Results for C[C@H](CO)N1C[C@H](C)[C@@H](CN(C)Cc2ccc(Cl)c(Cl)c2)Oc2ccc(NC(=O)C3CC3)cc2CC1=O ?
T cruzi growth-1: 115*; KDM4C inh: 1; IDH1 R132H inh: 0; T cruzi growth-2: 105*; T cruzi growth-3: 53; NIH3T3 tox: 0; 3T3 cytotox 2: 6

Results for C[C@@H]1CN([C@H](C)CO)C(=O)c2cc(NC(=O)C3CCCCC3)ccc2O[C@@H](C)CCCCO[C@H]1CN(C)Cc1ccncc1 ?
T cruzi growth-1: 103*; KDM4C inh: 0; IDH1 R132H inh: 3; T cruzi growth-2: 65; T cruzi growth-3: 32; NIH3T3 tox: 0; 3T3 cytotox 2: 3

Results for COc1ccccc1-n1nnnc1SCC(=O)Nc1ccccc1C ?
IDH1 R132H inh: 0

Results for C[C@H](CO)N1C[C@H](C)[C@@H](CN(C)Cc2cccnc2)Oc2cc(C3=CCCCC3)ccc2S1(=O)=O ?
KDM4C inh: -2

How did CN1c2ccc(Br)cc2[C@H]2[C@H](CCN2S(=O)(=O)c2cccc(F)c2)[C@@H]1CO do in these assays?
T cruzi growth-1: 117*; KDM4C inh: 1; T cruzi growth-2: 103*; T cruzi growth-3: 89; NIH3T3 tox: 34; 3T3 cytotox 2: 23

What do the screens show for `CCCN(C)C[C@@H]1Oc2cc(C#Cc3ccc(F)cc3)ccc2S(=O)(=O)N([C@H](C)CO)C[C@@H]1C`?
T cruzi growth-1: 14; KDM4C inh: -1; IDH1 R132H inh: -2
